The text below walks through data of ChEMBL document CHEMBL1764985, “Design, synthesis, and evaluation of coumarin-based molecular probes for imaging of myelination” (J Med Chem, 2011).

Calls of active or inactive are those of the source.

Data set [1] has as its target Myelin basic protein (Mus musculus) (UniProt P04370). The experiment in a line: Binding affinity to corpus collosum myelin in central nervous system of mouse […] by fluorescent microscopy. The format is tissue-based. The following applies: Corpus callosum.
Data set [2] is filed under the species Mus musculus. The experiment in a line: Selectivity for mouse white matter myelin over gray matter myelin. The format is tissue-based. A digest of the protocol:
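Mouse brain sections stained with compound at 100 μM. Fluorescence intensity measured in predefined ROIs: part of the corpus callosum (white matter) and a subcortical gray matter region. White/gray intensity ratio calculated; mean ± SD, n = 3.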

Data set [3] is described as follows: Half life of the compound in mouse brain. It counts as ADME, tissue-based.
The target in data set [4] is Myelin basic protein (Mus musculus) (UniProt P04370). Briefly: Binding affinity to cerebellum myelin in central nervous system of mouse […] by fluorescent microscopy.
Data set [5] in a line: Lipophilicity, log P of the compound. The format is physicochemical. As to conditions: octanol/water.
Data set [6] relates to Mus musculus. The experiment in a line: Binding affinity to sciatic nerve myelin in C57BL/6 mouse at 40 mg/kg after 20 mins, iv after 10 mins by fluorescent microscopy. Also noted: dose 40 mg/kg. It counts as functional, organism-based. A digest of the protocol: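 Eight-week C57BL/6 mice dosed 40 mg/kg by tail vein in saline; saline alone as control. At 10 min, mice anesthetized with isoflurane and sciatic nerves surgically exposed and imaged under a dissection fluorescence microscope (LP 590 filter). Nerves imaged again after perfusion.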

For data set [7], the target named is Myelin basic protein (Mus musculus) (UniProt P04370). The experiment in a line: Binding affinity to caudate putamen myelin in mouse by fluorescent microscopy. It counts as tissue-based. A digest of the protocol: (§1)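 Wild-type mice given 40 mg/kg via tail vein under anesthesia, then perfused transcardially with saline followed by 4% PFA in PBS. Brain sections imaged by fluorescence microscopy (BP470/40 nm filter) for in situ staining in cerebellum, caudate putamen/striatum and temporal cortex. Same sections co-stained with anti-MBP antibody for comparison.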

Data set [8] shares this target. Briefly: Binding affinity to sciatic nerve myelin in peripheral nervous system of mouse at 100 uM […] by Black gold II staining.
The target is the same in data set [9]. Briefly: Binding affinity to temporal cortex myelin in mouse by fluorescent microscopy. It counts as tissue-based. In a few lines:
as §1

The target is the same in data set [10]. The experiment in a line: Binding affinity to corpus collosum myelin in myelin deficient shiverer mouse assessed as myelination levels at 100 uM after 20 mins by fluorescent microscopy relative to control. As to conditions: Corpus callosum. In a few lines:
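Frozen 20 μm brain sections from wild-type C57BL/6 and shiverer (C3Fe.SWV-Mbp^shi/J) mice stained with compound at 100 μM, with anti-MBP immunostaining of the same sections. Pixel intensity in a corpus callosum ROI (midline to below cingulum apex) quantified. Wild-type set to 100, shiverer expressed as percentage. Nonpaired Student's t test.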

Chain of Myelin basic protein (Mus musculus) (P04370 whole entry, the tested form may be a part): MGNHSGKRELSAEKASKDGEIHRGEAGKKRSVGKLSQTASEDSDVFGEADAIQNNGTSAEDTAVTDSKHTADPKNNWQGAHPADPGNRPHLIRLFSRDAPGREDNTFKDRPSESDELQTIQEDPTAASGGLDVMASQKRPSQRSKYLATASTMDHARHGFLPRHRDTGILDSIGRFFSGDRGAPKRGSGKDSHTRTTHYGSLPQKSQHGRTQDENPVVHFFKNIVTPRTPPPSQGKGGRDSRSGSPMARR

In the case of `CCN(CC)c1ccc(-c2ccc3cc(-c4nc5ccccc5[nH]4)c(=O)oc3c2)cc1`, in [1], the outcome was Active.

For `CCN(CC)c1ccc(-c2ccc3cc(-c4ccc(N)cc4)c(=O)oc3c2)cc1`, the result in [1] was Active.

`CCN(CC)c1ccc(-c2ccc3cc(-c4ccc(CBr)cc4)c(=O)oc3c2)cc1`: in [1], the result was Active.

For the compound `CN(C)c1ccc2c(C(F)(F)F)cc(=O)oc2c1`, the result in [1] was inactive.

Turning to `CN(C)c1ccc(-c2cc3ccccc3oc2=O)cc1`, the outcome in data set [1] was Active. In addition, the white/gray matter fluorescence ratio in data set [2] was 1.34.

Consider `Nc1cc2ccccc2oc1=O`, for which, in data set [1], the outcome was inactive.

`Nc1ccc2c(C(F)(F)F)cc(=O)oc2c1`: the result in data set [1] was inactive.

`CN(C)c1ccc(-c2cc3cc(OCCF)ccc3oc2=O)cc1`: in data set [1], the result was Active. Moreover, the white/gray matter fluorescence ratio in data set [2] came to 1.33.

`CN(C)c1ccc(-c2cc3cc(F)ccc3oc2=O)cc1`: in [1], the result was Active.

Turning to `Cc1cc(=O)oc2ccccc12`, the outcome in [1] was inactive.

With `CN(C)c1ccc(-c2cc3ccc(OCCCF)cc3oc2=O)cc1`, the half-life (usually the time needed for the level to fall by half in the phase considered) in data set [3] worked out at 20 min. In addition, the outcome in data set [4], in data set [1], in [6], in [7], in data set [8] and in data set [9] was Active. Also, the log partition coefficient (logP) (in general, the decadic logarithm of the partition coefficient of the neutral form, usually between octanol and water) in data set [5] was determined as 3.82. Besides, in data set [2], the white/gray matter fluorescence ratio was found to be 1.54. Also, the Activity in data set [10] came out at 12%.

With `CN(C)c1ccc(-c2cc3ccc(O)cc3oc2=O)cc1`, the result in data set [1] was Active. The white/gray matter fluorescence ratio in data set [2] turned out to be 1.25.

For the compound `O=c1oc2ccccc2cc1O`, in [1], the outcome was inactive.

In the case of `O=c1oc2ccc(F)cc2cc1-c1ccc([N+](=O)[O-])cc1`, in data set [1], the outcome was inactive.

Turning to `CCN(CC)c1ccc(-c2ccc3cc(-c4nc5ccccc5s4)c(=O)oc3c2)cc1`, in [1], the outcome was Active.

As to `COc1ccc2ccc(=O)oc2c1`, the result in data set [1] was inactive.

Turning to `Nc1cc(=O)oc2ccccc12`, the outcome in data set [1] was inactive.

Take `Nc1ccc(-c2cc3ccccc3oc2=O)cc1`: the outcome in data set [1] was Active. Further, the white/gray matter fluorescence ratio in [2] amounted to 1.39.

As for `O=c1cc(C(F)(F)F)c2ccc(O)cc2o1`, the outcome in data set [1] was inactive.

On to `CCN(CC)c1ccc(-c2ccc3cc(-c4nc5ccccc5n4C)c(=O)oc3c2)cc1`, for which the result in [1] was Active.

Regarding `CC(=O)Oc1ccc2cc(-c3ccc(N(C)C)cc3)c(=O)oc2c1`, the result in data set [1] was Active. In data set [2], the white/gray matter fluorescence ratio worked out at 1.35.

For `CN(C)c1ccc(-c2cc3ccc(OCCF)cc3oc2=O)cc1`, the result in data set [1] was Active. Also, the white/gray matter fluorescence ratio in data set [2] is 1.52.

Regarding `CC(=O)Oc1ccc2oc(=O)c(-c3ccc(N(C)C)cc3)cc2c1`, the result in [1] was Active. Also, in [2], the white/gray matter fluorescence ratio stood at 1.53.

As to `O=c1cc(O)c2ccccc2o1`, in [1], the result was inactive.

For `CCN(CC)c1ccc(-c2ccc3cc(C(=O)c4cccs4)c(=O)oc3c2)cc1`, the result in data set [1] was Active.

Turning to `Nc1ccc(-c2cc3cc(F)ccc3oc2=O)cc1`, the outcome in data set [1] was Active.

For the compound `CCN(CC)c1ccc(-c2ccc3cc(-c4ccc([N+](=O)[O-])cc4)c(=O)oc3c2)cc1`, the result in [1] was Active.

Consider `Cc1ccc2ccc(=O)oc2c1`, for which the result in data set [1] was inactive.

For `O=c1oc2ccccc2c(O)c1Cc1c(O)c2ccccc2oc1=O`, the result in data set [1] was inactive.

For `CN(C)c1ccc(-c2cc3cc(O)ccc3oc2=O)cc1`, in data set [1], the result was Active. The white/gray matter fluorescence ratio in data set [2] is 1.48.

For `O=c1oc2ccccc2cc1-c1ccccc1`, the result in data set [1] was inactive.

Consider `O=c1ccc2ccccc2o1`, for which the result in [1] was inactive.

With `O=c1oc2cc(O)ccc2cc1-c1ccccc1`, the outcome in data set [1] was inactive.

With `CN(C)c1ccc(-c2cc3cc(OCCCF)ccc3oc2=O)cc1`, the outcome in data set [1] was Active. Further, in data set [2], the white/gray matter fluorescence ratio was 1.38.

In the case of `O=c1oc2ccccc2cc1-c1ccc([N+](=O)[O-])cc1`, the result in data set [1] was inactive.
